In ChEMBL document CHEMBL1131244, “New alkenyldiarylmethanes with enhanced potencies as anti-HIV agents which act as non-nucleoside reverse transcriptase inhibitors” (J Med Chem, 1998):

Experiments:
[1] = system: CCRF-CEM; assay: The compound is evaluated for the cytotoxic concentration for the mock-infected CEM cells; assay type: functional; conditions: Homo sapiens
Method in brief: (§1)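 XTT cytoprotection assay in CEM-SS cells infected with HIV-1 RF, with uninfected cultures for cytotoxicity, in presence of fetal calf serum. Data as percent of uninfected drug-free control. EC50 is 50% protection from cytopathicity; CC50 is 50% cell death in uninfected cells; TI = CC50/EC50. Triplicates on each of two sister plates, plate EC50s averaged. Confirmed by supernatant RT and p24.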

[2] = system: CEM-SS; assay: Inhibitory concentration for cytopathicity of HIV-1 RF in CEM-SS cells; NA means there was no observed inhibition of HIV-1 cytopathicity up to the cytotoxic concentration in uninfected cells.; assay type: functional, cell-based; method in brief: as §1
[3] = target: Human immunodeficiency virus type 1 reverse transcriptase (Human immunodeficiency virus 1, UniProt Q72547); assay: Inhibitory activity against human immunodeficiency virus (HIV) - 1 reverse transcriptase with rCdG as the template primer
Method in brief: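 Reactions stopped with ice-cold 10% trichloroacetate, filtered through GF/C membrane, washed with ethanol, radiolabel counted by Cerenkov counting. AZTTP and nevirapine as positive controls; IC50 reported.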

[4] = system: CEM-SS; assay: Inhibitory concentration for cytopathicity of HIV-1 in CEM-SS cells; assay type: functional, cell-based; conditions: Homo sapiens; method in brief: as §1
[5] = system: CEM-SS; assay: The compound is evaluated for the therapeutic index, which is the CC50 divided by the EC50.; assay type: functional; method in brief: as §1
[6] = system: CCRF-CEM; assay: The compound is evaluated for the activity against 129/cost (costatolide resistant), V108I mutation in reverse transcriptase in CEM-CC cells.; assay type: functional, cell-based; conditions: Homo sapiens, in the assay text read “K103N” for “V108I”
Method in brief: (§2)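 Cytoprotection assay in CEM-CC cells against NNRTI-resistant HIV-1 isolates obtained by in vitro selection or site-directed mutagenesis, using a higher MOI than the original screening assays. EC50 determined; fold resistance relative to wild-type HIV-1 IIIB.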

[7] = system: CCRF-CEM; assay: The compound is evaluated for the activity against 3TC, M184I mutation in reverse transcriptase in CEM-CC cells.; assay type: functional, cell-based; conditions: Homo sapiens
[8] = system: CCRF-CEM; assay: The compound is evaluated for the activity against DPS ( Diphenyl sulfone resistant), Y181C mutation in reverse transcriptase in CEM-CC cells.; assay type: functional, cell-based; conditions: Homo sapiens; method in brief: as §2
[9] = system: CEM-SS; assay: The compound is evaluated for the activity against HIV-1 NL4-3, 4XAZT (AZT resistant) mutation in reverse transcriptase in CEM-SS cells.; assay type: functional, cell-based; conditions: Homo sapiens
Method in brief: (§3)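 NL4-3-background virus carrying RT mutations, from site-directed mutagenesis or in vitro NNRTI selection, tested in CEM-SS cells. A higher MOI was used than in the primary screening assays. The result is given as EC50 against each mutant or wild-type virus.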

[10] = system: CEM-SS; assay: The compound is evaluated for the activity against HIV-1 NL4-3, 4XAZT/L100I (AZT resistant) mutation in reverse transcriptase in CEM-SS cells.
[11] = system: CEM-SS; assay: The compound is evaluated for the activity against HIV-1 NL4-3, 4XAZT/Y181C (AZT resistant) mutation in reverse transcriptase in CEM-SS cells.
[12] = system: CEM-SS; assay: The compound is evaluated for the activity against HIV-1 NL4-3, A98G mutation in reverse transcriptase in CEM-SS cells.
[13] = system: CEM-SS; assay: The compound is evaluated for the activity against HIV-1 NL4-3, K101E mutation in reverse transcriptase in CEM-SS cells.
[14] = system: CEM-SS; assay: The compound is evaluated for the activity against HIV-1 NL4-3, K103N mutation in reverse transcriptase in CEM-SS cells.
[15] = system: CEM-SS; assay: The compound is evaluated for the activity against HIV-1 NL4-3, L100I mutation in reverse transcriptase in CEM-SS cells.
[16] = system: CEM-SS; assay: The compound is evaluated for the activity against HIV-1 NL4-3, L74V mutation in reverse transcriptase in CEM-SS cells.
[17] = system: CEM-SS; assay: The compound is evaluated for the activity against HIV-1 NL4-3, V106A mutation in reverse transcriptase in CEM-SS cells.
[18] = system: CEM-SS; assay: The compound is evaluated for the activity against HIV-1 NL4-3, V108I mutation in reverse transcriptase in CEM-SS cells.
[19] = system: CEM-SS; assay: The compound is evaluated for the activity against HIV-1 NL4-3, V179D mutation in reverse transcriptase in CEM-SS cells.
[20] = system: CEM-SS; assay: The compound is evaluated for the activity against HIV-1 NL4-3, Y188C mutation in reverse transcriptase in CEM-SS cells.
[21] = system: CEM-SS; assay: The compound is evaluated for the activity against HIV-1 NL4-3, wild - type mutation in reverse transcriptase in CEM-SS cells.; assay type: functional, cell-based; conditions: Homo sapiens; method in brief: as §3
[22] = system: CEM-SS; assay: The compound is evaluated for the inhibitory activity against HIV-1 IIIB, wild-type laboratory adapted strain in CEM-SS.; assay type: functional, cell-based; conditions: Homo sapiens
Method in brief: (§4)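 XTT cytoprotection assay in CEM-SS cells infected with HIV-1. EC50 is the concentration giving 50% protection from viral cytopathicity, relative to the uninfected drug-free control. Triplicates were averaged on each of two sister plates, and the two plate EC50s were averaged. Results were confirmed by supernatant RT and p24 levels.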

[23] = system: CEM-SS; assay: The compound is evaluated for the inhibitory activity against HIV-1 RF, wild-type laboratory adapted strain in CEM-SS.; assay type: functional, cell-based; conditions: Homo sapiens; method in brief: as §4
[24] = system: CCRF-CEM; assay: The compound is evaluated for the activity against HEPT ((Hydroxyethoxy) methyl (phenylthio)thymine resistant), P236L mutation in reverse transcriptase in CEM-CC cells.; assay type: functional, cell-based; conditions: Homo sapiens; method in brief: as §2
[25] = system: CCRF-CEM; assay: The compound is evaluated for the activity against HIV-1 IIIB, wild - type mutation in reverse transcriptase in CEM-CC cells.; assay type: functional, cell-based; conditions: Homo sapiens
Method in brief: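 Resistant-virus panel in CEM-CC cells. Mutant isolates came from in vitro selection under various NNRTIs. More virus (higher MOI) was used than in the primary screening assays. The result is given as EC50 against each RT-mutant or wild-type isolate.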

[26] = system: CCRF-CEM; assay: The compound is evaluated for the activity against OC (Oxathiin carboxanilide resistant), L100I mutation in reverse transcriptase in CEM-CC cells.; assay type: functional, cell-based; conditions: Homo sapiens; method in brief: as §2
[27] = system: CCRF-CEM; assay: The compound is evaluated for the activity against TSAO/cost (costatolide resistant), K101E mutation in reverse transcriptase in CEM-CC cells.; assay type: functional, cell-based; conditions: Homo sapiens; method in brief: as §2
[28] = system: CCRF-CEM; assay: The compound is evaluated for the activity against calo ( calanolide resistant), T139I mutation in reverse transcriptase in CEM-CC cells.; assay type: functional, cell-based; conditions: Homo sapiens; method in brief: as §2
[29] = system: CCRF-CEM; assay: The compound is evaluated for the activity against cost, Y188H mutation in reverse transcriptase in CEM-CC cells.; assay type: functional, cell-based; conditions: Homo sapiens; method in brief: as §2
[30] = system: CCRF-CEM; assay: The compound is evaluated for the activity against thiazol (thiazolobenzimidazole resistant), T139I mutation in reverse transcriptase in CEM-CC cells.; assay type: functional, cell-based; conditions: Homo sapiens, in the assay text read “V108I” for “T139I”; method in brief: as §2
[31] = target: Human immunodeficiency virus type 1 integrase (Human immunodeficiency virus 1, UniProt Q7ZJM1); assay: The compound is evaluated for the inhibitory against HIV -1 integrase. NI indicates no inhibition at 100 uM conc.
[32] = organism: Homo sapiens; assay: The compound is evaluated for the inhibitory activity against HIV-1 Ba-L, monocyte-tropic in Mono/Mac cells.; assay type: functional, cell-based
[33] = target: Human immunodeficiency virus 1 nucleocapsid (Human immunodeficiency virus 1, UniProt Q76059); assay: Inhibition of HIV-1 Nucleocapsid protein p7 (no inhibition at 25 uM)
[34] = The compound is evaluated for the inhibitory activity against HIV-1, clade A in PBMC cells.; assay type: functional, cell-based, Homo sapiens
[35] = The compound is evaluated for the inhibitory activity against HIV-1, clade B in PBMC cells.; assay type: functional, cell-based, Homo sapiens
[36] = The compound is evaluated for the inhibitory activity against HIV-1, clade C in PBMC cells.; assay type: functional, cell-based, Homo sapiens
[37] = The compound is evaluated for the inhibitory activity against HIV-1, clade D in PBMC cells.; assay type: functional, cell-based, Homo sapiens
[38] = The compound is evaluated for the inhibitory activity against HIV-1, clade E in PBMC cells.; assay type: functional, cell-based, Homo sapiens
[39] = The compound is evaluated for the inhibitory activity against HIV-1, clade F in PBMC cells.; assay type: functional, cell-based, Homo sapiens
[40] = target: Human immunodeficiency virus type 1 protease (Human immunodeficiency virus 1, UniProt Q72874); assay: The compound is evaluated for the inhibitory against HIV -1 protease, a 17% inhibition of HIV-1 protease was observed at a concentration of 100 uM
[41] = The compound is evaluated for the inhibitory activity against HIV-1 ROJO, wild-type clinical isolate in PBMC cells.; assay type: functional, cell-based, Homo sapiens
[42] = The compound is evaluated for the inhibitory activity against HIV-1 TEKI, wild-type clinical isolate in PBMC cells.; assay type: functional, cell-based, Homo sapiens
[43] = system: CEM-SS; assay: The compound is evaluated for the activity against HIV-1 NL4-3, Y181C mutation in reverse transcriptase in CEM-SS cells.

COC(=O)c1cc(C(=CCCOS(C)(=O)=O)c2cc(Cl)c(OC)c(C(=O)OC)c2)cc(Cl)c1OC
CC50 [1]: 6.9 µM
EC50 [2]: Not Active
IC50 [3]: 96 µM

COC(=O)c1cc(C(=CCCO)c2cc(Br)c(OC)c(C(=O)OC)c2)cc(Br)c1OC
CC50 [1]: > 316 µM
EC50 [4]: 6 µM
IC50 [3]: 31.6 µM
TI [5]: >52

COC=C(c1cc(Br)c(OC)c(C(=O)OC)c1)c1cc(Br)c(OC)c(C(=O)OC)c1
CC50 [1]: 22 µM
EC50 [2]: Not Active
IC50 [3]: > 100 µM

COC(=O)c1cc(C(=CC(=O)OC(C)(C)C)c2cc(Cl)c(OC)c(C(=O)OC)c2)cc(Cl)c1OC
CC50 [1]: > 100 µM
EC50 [2]: Not Active
IC50 [3]: > 100 µM

COc1c(Cl)cc(C(=CCCCC(=O)O)c2cc(Cl)c(OC)c(C(=O)O)c2)cc1C(=O)O
CC50 [1]: > 316 µM
EC50 [4]: 180 µM
IC50 [3]: > 100 µM
TI [5]: 1.7

C=C(c1cc(Br)c(OC)c(C(=O)OC)c1)c1cc(Br)c(OC)c(C(=O)OC)c1
CC50 [1]: 316 µM
EC50 [2]: Not Active
IC50 [3]: > 100 µM

COC(=O)CCCC=C(c1cc(Cl)c(OC)c(C(=O)OC)c1)c1cc(Cl)c(OC)c(C(=O)OC)c1
EC50 [6]: 10.8 µM
EC50 [7]: 1.08 µM
EC50 [8]: > 50 µM
CC50 [1]: 31.6 µM
EC50 [9]: 0.9 µM
EC50 [10]: 0.27 µM
EC50 [11]: > 50 µM
EC50 [12]: 0.84 µM
EC50 [13]: 3.05 µM
EC50 [14]: > 50 µM
EC50 [15]: < 0.16 µM
EC50 [16]: 2.23 µM
EC50 [17]: 12.7 µM
EC50 [18]: 12 µM
EC50 [19]: 50 µM
EC50 [20]: 10.8 µM
EC50 [21]: 1.78 µM
EC50 [22]: 0.16 µM
EC50 [23]: 0.91 µM
EC50 [24]: 8.08 µM
EC50 [25]: 0.39 µM
EC50 [26]: 0.94 µM
EC50 [27]: 11.9 µM
EC50 [28]: 15 µM
EC50 [29]: > 50 µM
EC50 [30]: > 50 µM
IC50 [31]: No inhibition
EC50 [32]: 0.36 µM
IC50 [33]: No inhibition
EC50 [34]: 1.09 µM
EC50 [35]: 0.43 µM
EC50 [36]: 1.04 µM
EC50 [37]: 1.02 µM
EC50 [38]: 0.4 µM
EC50 [39]: 1.7 µM
IC50 [40]: > 100 µM
EC50 [41]: 2.28 µM
EC50 [42]: 2.2 µM
EC50 [43]: > 50 µM

CC1(C)OC(=O)c2cc(C(=CCCO)c3cc(Cl)c4c(c3)C(=O)OC(C)(C)O4)cc(Cl)c2O1
CC50 [1]: 18.8 µM
EC50 [2]: Not Active
IC50 [3]: > 100 µM

CCCCCC1OC1(c1cc(Br)c(OC)c(C(=O)OC)c1)c1cc(Br)c(OC)c(C(=O)OC)c1 (stereo unspecified)
CC50 [1]: > 100 µM
EC50 [2]: Not Active
IC50 [3]: 5.6 µM

CCCCCC=C(c1ccc(OC)c(C(=O)OC)c1)c1ccc(OC)c(C(=O)OC)c1
CC50 [1]: 14 µM
EC50 [2]: Not Active
IC50 [3]: 3.2 µM

COC(=O)c1cc(C(=CCCCC(=O)O)c2cc(Cl)c(OC)c(C(=O)OC)c2)cc(Cl)c1OC
CC50 [1]: 100 µM
EC50 [2]: Not Active
IC50 [3]: > 100 µM
